Assay results: ChEMBL document CHEMBL3751813, “Nonpeptidic Amphiphilic Xanthone Derivatives: Structure-Activity Relationship and Membrane-Targeting Properties” (J Med Chem, 2016)
In brackets after ≈: the same amount, converted by molar mass.

Key:
[1] = Hemolytic activity against New Zealand white rabbit RBC after 1 hr by microplate reader analysis; type: ADME, cell-based, Oryctolagus cuniculus, Erythrocyte; conditions: rabbit red blood cells
Outline: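 Rabbit RBCs spun from serum at 3,000 rpm for 10 min and washed twice in PBS. Mixed with compound in DMF at 4% v/v RBCs, 1 h at 37 °C. After centrifugation, hemoglobin in the supernatant read at 576 nm. 2% Triton X-100 was the positive control and 1% DMF the negative control.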

Staphylococcus aureus [2] = assay: Antibacterial activity against clinical isolates of methicillin-resistant Staphylococcus aureus DM21455 after 24 hrs by […]; type: functional; conditions: DM21455, 24 h
Bacillus cereus = assay: Antibacterial activity against clinical isolates of Bacillus cereus ATCC 11778 after 24 hrs by […]; type: functional; conditions: ATCC 11778, 24 h
Staphylococcus aureus [3] = assay: Antibacterial activity against clinical isolates of Staphylococcus aureus DM4001R after 24 hrs by […]; type: functional
Staphylococcus aureus [4] = assay: Antibacterial activity against clinical isolates of methicillin-resistant Staphylococcus aureus DM9808R after 24 hrs by […]; type: functional
Staphylococcus aureus [5] = assay: Induction of membrane permeabilization in clinical isolates of Staphylococcus aureus DM4001 assessed as ATP leakage at MIC incubated for 10 mins by firefly luciferase based luminometry analysis; type: functional
Outline: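 Exponential-phase cells washed twice in 20 mM PBS pH 7 and set to OD620 0.3. Exposed 10 min at 37 °C, then spun at 4000 rpm for 5 min. Supernatant mixed with luciferase reagent (1 mM DTT, 0.5 mM D-luciferin, 1.25 µg/mL firefly luciferase). Luminescence read over 30 cycles.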

[6] = Selectivity index, ratio of HC50 for hemolytic activity against New Zealand white rabbit RBC to MIC for clinical isolates of Staphylococcus aureus DM4001
Staphylococcus aureus [7] = assay: Induction of membrane permeabilization in clinical isolates of Staphylococcus aureus DM4001 at MIC by SYTOX green uptake assay; type: functional
Outline: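 Exponential-phase cells washed twice in 20 mM PBS pH 7 and adjusted to OD620 0.09. Given 3 µM SYTOX Green and kept in the dark until fluorescence was stable, then compound added. Fluorescence followed in a stirred cuvette at ex 504/em 523 nm. Melittin 10 µg/mL was the positive control. Run at least twice; one run reported.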

Structure (SMILES) | HC50 at 1 h [1] | MIC (Staphylococcus aureus [2]) | MIC (Bacillus cereus) | MIC (Staphylococcus aureus [3]) | MIC (Staphylococcus aureus [4]) | Activity (Staphylococcus aureus [5]) | Selectivity ratio [6] | Activity (Staphylococcus aureus [7])
COc1c(OCCCCN2C(=O)c3ccccc3C2=O)cc2oc3cc(OCCCCN4C(=O)c5ccccc5C4=O)c(CC=C(C)C)c(O)c3c(=O)c2c1CC=C(C)C | > 200 µg/mL | > 50 mg/L | > 50 mg/L | > 50 mg/L | > 50 mg/L |  |  | 
CCN(CCO)CCCCOc1cc2oc3cc(OCCCCN(CC)CCO)c(OC)c(CC=C(C)C)c3c(=O)c2c(O)c1CC=C(C)C | 31.8 µg/mL | 6.25 mg/L (≈ 8.97 µM) | 3.12 mg/L (≈ 4.48 µM) | 6.25 mg/L (≈ 8.97 µM) | 3.12 mg/L (≈ 4.48 µM) | 5027 nM | 5.1 | 112772 cps
COc1c(OCCCCN2CCCC2)cc2oc3cc(OCCCCN4CCCC4)c(CCC(C)C)c(O)c3c(=O)c2c1CCC(C)C | 34.8 µg/mL | 6.25 mg/L (≈ 9.4 µM) | 6.25 mg/L (≈ 9.4 µM) | 12.5 mg/L (≈ 18.8 µM) | 6.25 mg/L (≈ 9.4 µM) |  | 1.4 | 
COc1c(OCCCCN2CCN(CCN(C)C)CC2)cc2oc3cc(OCCCCN4CCN(CCN(C)C)CC4)c(CC=C(C)C)c(O)c3c(=O)c2c1CC=C(C)C | 35.9 µg/mL | 3.12 mg/L (≈ 3.75 µM) | 6.25 mg/L (≈ 7.5 µM) | 6.25 mg/L (≈ 7.5 µM) | 3.12 mg/L (≈ 3.75 µM) | 2975 nM | 5.7 | 5850 cps
COc1c(OCCCCI)cc2oc3cc(OCCCCI)c(CC=C(C)C)c(OCCCCI)c3c(=O)c2c1CC=C(C)C | > 200 µg/mL | > 50 mg/L | 50 mg/L (≈ 52.3 µM) | > 50 mg/L | > 50 mg/L |  |  | 
COc1c(OCCCCN2CCC(O)CC2)cc2oc3cc(OCCCCN4CCC(O)CC4)c(CC=C(C)C)c(O)c3c(=O)c2c1CC=C(C)C | 36 µg/mL | 12.5 mg/L (≈ 17.3 µM) | 6.25 mg/L (≈ 8.67 µM) | 6.25 mg/L (≈ 8.67 µM) | 3.12 mg/L (≈ 4.33 µM) | 5938 nM | 5.8 | 50250 cps
O=c1c2ccc(OCCCCN3CCCC3)cc2oc2cc(OCCCCN3CCCC3)cc(O)c12 | > 200 µg/mL | > 50 mg/L | > 50 mg/L | > 50 mg/L | > 50 mg/L |  |  | 
COc1c(OCCCCNC(=N)N)cc2oc3cc(OCCCCNC(=N)N)c(CC=C(C)C)c(O)c3c(=O)c2c1CC=C(C)C | 64.1 µg/mL | 6.25 mg/L (≈ 9.81 µM) | 6.25 mg/L (≈ 9.81 µM) | 3.12 mg/L (≈ 4.91 µM) | 6.25 mg/L (≈ 9.81 µM) | 2237 nM | 20.5 | 68378 cps
CCN(CCCCOc1cc2oc3cc(OCCCCN(CC)C(C)C)c(OC)c(CC=C(C)C)c3c(=O)c2c(O)c1CC=C(C)C)C(C)C | 54.6 µg/mL | 25 mg/L (≈ 36.1 µM) | 12.5 mg/L (≈ 18 µM) | 25 mg/L (≈ 36.1 µM) | 12.5 mg/L (≈ 18 µM) | 5407 nM | 2.2 | 97824 cps
COc1c(OCCCCN2CCCCC2)cc2oc3cc(OCCCCN4CCCCC4)c(CC=C(C)C)c(O)c3c(=O)c2c1CC=C(C)C |  | 1.56 mg/L (≈ 2.26 µM) | 6.25 mg/L (≈ 9.07 µM) | 0.78 mg/L (≈ 1.13 µM) | 1.56 mg/L (≈ 2.26 µM) | 626 nM | 24.7 | 2797 cps
COc1c(OCCCCn2cncn2)cc2oc3cc(OCCCCn4cncn4)c(CC=C(C)C)c(O)c3c(=O)c2c1CC=C(C)C | > 200 µg/mL | > 50 mg/L | > 50 mg/L | > 50 mg/L | > 50 mg/L | 416 nM |  | 1979 cps
CCN(C)CCCCOc1cc2oc3cc(OCCCCN(C)CC)c(OC)c(CC=C(C)C)c3c(=O)c2c(O)c1CC=C(C)C | 25.1 µg/mL | 1.56 mg/L (≈ 2.45 µM) | 6.25 mg/L (≈ 9.81 µM) | 1.56 mg/L (≈ 2.45 µM) | 6.25 mg/L (≈ 9.81 µM) | 1734 nM | 16.1 | 12456 cps
CCCN(C)CCCCOc1cc2oc3cc(OCCCCN(C)CCC)c(OC)c(CC=C(C)C)c3c(=O)c2c(O)c1CC=C(C)C | 32.6 µg/mL | 12.5 mg/L (≈ 18.8 µM) | 12.5 mg/L (≈ 18.8 µM) | 25 mg/L (≈ 37.6 µM) | 25 mg/L (≈ 37.6 µM) | 3945 nM | 1.3 | 87537 cps
CCCCN(CC)CCCCOc1cc2oc3cc(OCCCCN(CC)CCCC)c(OC)c(CC=C(C)C)c3c(=O)c2c(O)c1CC=C(C)C | > 200 µg/mL | 25 mg/L (≈ 34.7 µM) | 25 mg/L (≈ 34.7 µM) | 12.5 mg/L (≈ 17.3 µM) | 6.25 mg/L (≈ 8.67 µM) | 12480 nM | > 16 | 64790 cps
COc1c(OCCCCn2cccn2)cc2oc3cc(OCCCCn4cccn4)c(CC=C(C)C)c(O)c3c(=O)c2c1CC=C(C)C | > 200 µg/mL | > 50 mg/L | > 50 mg/L | > 50 mg/L | > 50 mg/L | 310 nM |  | 3445 cps
COc1c(OCCCCN(CCO)CCO)cc2oc3cc(OCCCCN(CCO)CCO)c(CC=C(C)C)c(O)c3c(=O)c2c1CC=C(C)C | 60.6 µg/mL | 0.78 mg/L (≈ 1.07 µM) | 3.12 mg/L (≈ 4.29 µM) | 3.12 mg/L (≈ 4.29 µM) | 1.56 mg/L (≈ 2.14 µM) | 3741 nM |  | 59694 cps
CCN1CCN(CCCCOc2cc3oc4cc(OCCCCN5CCN(CC)CC5)c(OC)c(CC=C(C)C)c4c(=O)c3c(O)c2CC=C(C)C)CC1 | 138 µg/mL | 6.25 mg/L (≈ 8.37 µM) | 25 mg/L (≈ 33.5 µM) | 25 mg/L (≈ 33.5 µM) | 12.5 mg/L (≈ 16.7 µM) | 7822 nM | 5.5 | 15095 cps
COc1c(OCCCCN2CCSCC2)cc2oc3cc(OCCCCN4CCSCC4)c(CC=C(C)C)c(O)c3c(=O)c2c1CC=C(C)C | > 200 µg/mL | > 50 mg/L | > 50 mg/L | > 50 mg/L | > 50 mg/L | 5 nM |  | 7129 cps
COc1c(OCCCCn2ccnc2)cc2oc3cc(OCCCCn4ccnc4)c(CC=C(C)C)c(O)c3c(=O)c2c1CC=C(C)C | > 200 µg/mL | > 50 mg/L | > 50 mg/L | > 50 mg/L | > 50 mg/L |  |  | 
COc1c(OCCCCN2CCOCC2)cc2oc3cc(OCCCCN4CCOCC4)c(CC=C(C)C)c(O)c3c(=O)c2c1CC=C(C)C | > 200 µg/mL | > 50 mg/L | > 50 mg/L | > 50 mg/L | > 50 mg/L | 229 nM |  | 6358 cps
COc1c(OCCCCN(C)C)cc2oc3cc(OCCCCN(C)C)c(CCC(C)C)c(O)c3c(=O)c2c1CCC(C)C | 60.7 µg/mL | 12.5 mg/L (≈ 20.4 µM) | 12.5 mg/L (≈ 20.4 µM) | 12.5 mg/L (≈ 20.4 µM) | 25 mg/L (≈ 40.8 µM) |  | 4.9 | 
COc1c(OCCCCN2CCN(C(=O)OC(C)(C)C)CC2)cc2oc3cc(OCCCCN4CCN(C(=O)OC(C)(C)C)CC4)c(CC=C(C)C)c(O)c3c(=O)c2c1CC=C(C)C | > 200 µg/mL | > 50 mg/L | > 50 mg/L | > 50 mg/L | > 50 mg/L |  |  | 
COc1c(OCCCCN2CCCC2)cc2oc3cc(OCCCCN4CCCC4)c(CC=C(C)C)c(O)c3c(=O)c2c1CC=C(C)C |  | 1.56 mg/L (≈ 2.36 µM) | 6.25 mg/L (≈ 9.46 µM) | 1.56 mg/L (≈ 2.36 µM) | 1.56 mg/L (≈ 2.36 µM) | 465 nM | 16 | 814 cps
